Results on 22 molecules are retold here after ChEMBL document CHEMBL1153817, “New resorcinol-anandamide "hybrids" as potent cannabinoid receptor ligands endowed with antinociceptive activity in vivo” (J Med Chem, 2009).

The source made the active and inactive calls. The calls are words filed in the database; no cut-off is given here.

The subject of assay [1] is COS. Description: Selectivity index, ratio of Ki for human CB2 receptor to Ki for human CB1 receptor expressed in african green monkey COS cells. The format is cell-based. In a few lines: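 Ki at COS-expressed human CB1 and CB2 each from [3H]CP-55,940 displacement (0.14 nM for CB1), IC50 converted via Cheng-Prusoff, mean of 3 experiments; index taken as ratio of the two Ki values.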

The target of assay [2] is T1, Cannabinoid receptor 1 (Homo sapiens, UniProt P21554). The assay is described as follows: Displacement of [3H]CP-55940 form human CB1 receptor expressed in HEK cells at 10 uM. The assay is classed as cell-based. As to conditions: HEK293. A general note: Loss of bound radioactivity is the signal in a displacement assay; it reports binding, not function.
T1 sequence (P21554 whole entry): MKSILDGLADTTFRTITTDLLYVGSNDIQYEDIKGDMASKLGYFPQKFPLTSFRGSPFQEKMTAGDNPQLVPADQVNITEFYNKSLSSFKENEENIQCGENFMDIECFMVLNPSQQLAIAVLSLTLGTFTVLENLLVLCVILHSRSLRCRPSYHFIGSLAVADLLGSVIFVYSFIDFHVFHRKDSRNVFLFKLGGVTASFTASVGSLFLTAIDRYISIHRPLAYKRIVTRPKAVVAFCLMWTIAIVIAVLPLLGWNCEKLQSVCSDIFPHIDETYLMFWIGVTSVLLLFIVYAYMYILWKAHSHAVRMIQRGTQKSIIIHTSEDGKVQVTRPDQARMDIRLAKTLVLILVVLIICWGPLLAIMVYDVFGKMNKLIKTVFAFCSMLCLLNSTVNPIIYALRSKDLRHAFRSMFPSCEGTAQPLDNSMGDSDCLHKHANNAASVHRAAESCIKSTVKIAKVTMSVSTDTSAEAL
For assay [3], the target named is T2, Cannabinoid receptor 2 (Homo sapiens, UniProt P34972). Description: Displacement of [3H]CP-55940 form human CB2 receptor expressed in HEK cells at 10 uM. The conditions noted are these: HEK293. The assay is classed as cell-based.
T2 sequence (P34972 whole entry): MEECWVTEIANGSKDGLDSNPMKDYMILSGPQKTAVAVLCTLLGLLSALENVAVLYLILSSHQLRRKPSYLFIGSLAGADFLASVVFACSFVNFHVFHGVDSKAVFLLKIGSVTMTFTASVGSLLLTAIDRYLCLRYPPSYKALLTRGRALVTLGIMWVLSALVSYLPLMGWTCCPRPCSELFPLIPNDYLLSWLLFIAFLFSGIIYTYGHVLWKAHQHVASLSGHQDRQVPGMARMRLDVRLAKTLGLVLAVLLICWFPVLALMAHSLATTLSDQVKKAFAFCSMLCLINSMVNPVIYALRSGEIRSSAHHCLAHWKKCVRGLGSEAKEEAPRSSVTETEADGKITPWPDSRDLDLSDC
Assay [4] has as its target T2, Cannabinoid receptor 2. Description: Binding affinity to human recombinant CB2 receptor expressed in african green monkey COS cells by radioligand binding assay. The assay is classed as cell-based.
For assay [5], the target named is T1, Cannabinoid receptor 1. Description: Binding affinity to human recombinant CB1 receptor expressed in african green monkey COS cells by radioligand binding assay. The format is cell-based.
Assay [6] has as its target T3, Cannabinoid receptor 2 (Rattus norvegicus, UniProt Q9QZN9).
T3 sequence (Q9QZN9 whole entry): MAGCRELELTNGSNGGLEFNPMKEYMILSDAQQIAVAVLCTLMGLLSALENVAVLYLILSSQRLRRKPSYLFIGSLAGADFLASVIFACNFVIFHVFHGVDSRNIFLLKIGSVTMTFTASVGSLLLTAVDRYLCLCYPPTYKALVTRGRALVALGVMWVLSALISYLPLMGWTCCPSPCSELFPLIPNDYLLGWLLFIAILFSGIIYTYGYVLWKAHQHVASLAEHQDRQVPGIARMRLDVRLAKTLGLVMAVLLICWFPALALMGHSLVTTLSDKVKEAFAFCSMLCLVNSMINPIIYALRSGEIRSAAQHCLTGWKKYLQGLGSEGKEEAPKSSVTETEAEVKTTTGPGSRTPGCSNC
Description: Binding affinity to CB2 receptor in rat brain membrane. The format is cell membranes.

Assay [7] has as its target T4, Cannabinoid receptor 1 (Rattus norvegicus, UniProt P20272). Description: Binding affinity to CB1 receptor in rat spleen membrane. The assay is classed as cell membranes.
The target in assay [8] is T3, Cannabinoid receptor 2. The assay is described as follows: Binding affinity to CB2 receptor in rat spleen membrane. The format is cell membranes.
Assay [9] addresses T4, Cannabinoid receptor 1. The assay is described as follows: Binding affinity to CB1 receptor in rat brain membrane. The assay is classed as cell membranes.
Assay [10] concerns Mus musculus. The assay is described as follows: Antinociceptive activity against formalin-induced paw pain in mouse at 1 mg/kg, ip pretreated 15 mins before formalin challenge assessed after 30 to 45 mins. Details: dose 1 mg/kg. The format is functional, organism-based. In a few lines:
(§1)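 Formalin (1.25% in saline, 30 µL) injected into dorsal hind paw; mice randomised, n = 8-10 per group, one treatment each. Test drug given ip in 10% DMSO/saline 15 min pre-formalin; rimonabant or AM630 (1 mg/kg ip) given 5 min before test drug. Lifting, licking, shaking, flinching timed per 5 min over 60 min; one-way ANOVA with Bonferroni.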

For assay [11], the system named is Mus musculus. Description: Antinociceptive activity against formalin-induced paw pain in mouse at 1 mg/kg, ip pretreated 15 mins before formalin challenge assessed after 30 to 45 mins in presence of CB2 receptor-antagonist AM630. Details: dose 1 mg/kg. The assay is classed as functional, organism-based. In a few lines:
as §1

The subject of assay [12] is Mus musculus. The assay is described as follows: Antinociceptive activity against formalin-induced paw pain in mouse at 1 mg/kg, ip pretreated 15 mins before formalin challenge assessed after 30 to 45 mins in presence of CB1 receptor-antagonist rimonabant. The format is functional, organism-based. Details: dose 1 mg/kg. The essentials: as §1

T4 sequence (P20272 whole entry): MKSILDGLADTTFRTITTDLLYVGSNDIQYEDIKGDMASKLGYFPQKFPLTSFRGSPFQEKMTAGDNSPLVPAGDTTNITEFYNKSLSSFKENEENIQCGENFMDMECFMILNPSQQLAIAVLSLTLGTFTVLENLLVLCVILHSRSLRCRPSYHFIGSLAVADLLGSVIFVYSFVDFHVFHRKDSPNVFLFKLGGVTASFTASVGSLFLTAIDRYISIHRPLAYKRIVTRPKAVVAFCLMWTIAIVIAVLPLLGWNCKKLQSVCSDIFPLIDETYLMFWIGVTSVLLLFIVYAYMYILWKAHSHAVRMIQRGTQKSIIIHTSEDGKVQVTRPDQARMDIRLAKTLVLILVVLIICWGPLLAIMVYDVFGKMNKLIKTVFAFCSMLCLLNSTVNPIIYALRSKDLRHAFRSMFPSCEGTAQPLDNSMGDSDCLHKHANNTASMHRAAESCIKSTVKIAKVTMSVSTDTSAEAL

Consider `CCCCOc1cc(O)cc(OCCCCCCCCCCC(=O)NC2CC2)c1`, for which the Ratio Ki in assay [1] stood at 2.3 µM. Besides, the Activity in assay [2] and in [3] was > 50% throughout. Also, the values for the Ki in assay [4] (read-out: Ki) and in assay [5] (read-out: Ki) were 0.12 µM and 0.28 µM, respectively.

The term IC50 denotes the concentration that inhibits the measured activity by half. As for `O=C(CCCCCCCCCCOc1cc(O)cc(O)c1)NCC1CC1`, the 50% inhibitory concentration (IC50) in assay [6], in [7], in assay [8] and in assay [9] was > 10 µM throughout. The Activity in assay [2] and in assay [3] was > 50% each time. The Ki entry in [4] (cos) is “Not Active”; in assay [4] (read-out: pKi (converted)), 10 µM; in assay [5] (cos), “Not Active”; in assay [5] (read-out: pKi (converted)), 10 µM.

For the molecule `CCCCCCC(C)(C)c1cc(O)cc(OCCCCCCCCCCCC(=O)NCC2CC2)c1`, the Ratio Ki in [1] was 9 µM. Further, the Activity in assay [2] and in assay [3] was > 50% each time. Further, the Ki in [4] (read-out: Ki) was determined as 0.6 µM; in assay [5] (read-out: Ki) it was 5.4 µM.

Consider `CC(C)CCOc1cc(O)cc(OCCCCCCCCCCC(=O)NCCO)c1`, for which the Ratio Ki in assay [1] was 5.1 µM. Further, the Activity in assay [2] and in assay [3] was > 50% throughout. Also, the results for the Ki in [4] (read-out: Ki) and in assay [5] (read-out: Ki) were 0.57 µM and 2.88 µM, respectively.

Consider `CCCCCCC(C)(C)c1cc(O)cc(OCCCCCCCCCCC(=O)NCC2CC2)c1`, for which, in [1], the Ratio Ki was 28.6 µM. For the same molecule, the Activity in [2] and in assay [3] was > 50% throughout. Also, the Ki was 0.035 µM in assay [4] (read-out: Ki) and 1 µM in assay [5] (read-out: Ki).

Consider `CCCCCCC(C)(C)c1cc(O)cc(OCCCCCCCCCCC(=O)NCc2ccc(O)c(OC)c2)c1`, for which, in [1], the Ratio Ki came to 5.5 µM. Also, the Activity in assay [2] and in assay [3] was > 50% throughout. The Ki in assay [4] (read-out: Ki) is 0.51 µM; in assay [5] (read-out: Ki), 2.82 µM.

Regarding `CCCCCCC(C)(C)c1cc(O)cc(OCCCCCCCC(=O)NC2CC2)c1`, the Ratio Ki in assay [1] was found to be 0.7 µM. Besides, the outcome in [10] was Active. In addition, the result in assay [11] and in assay [12] was inactive. The Activity in assay [2] and in [3] was > 50% each time. The Ki turned out to be 0.0079 µM in assay [4] (read-out: Ki) and 0.0056 µM in assay [5] (read-out: Ki).

For the molecule `O=C(CCCCCCCCCCOc1cc(O)cc(O)c1)NC1CC1`, the concentration for half-maximal inhibition (IC50) in assay [6], in assay [7], in assay [8] and in assay [9] was > 10 µM throughout. The Activity in [2] and in assay [3] was > 50% in each case. Further, the Ki entry was “Not Active” in [4] (cos), 10 µM in assay [4] (read-out: pKi (converted)), “Not Active” in [5] (cos) and 10 µM in assay [5] (read-out: pKi (converted)).

As to `CCCCCCC(C)(C)c1cc(O)cc(OCCCCCCCCCCC(=O)NCCc2ccc(O)c(O)c2)c1`, in assay [1], the Ratio Ki amounted to 0.7 µM. Further, the Activity in [2] and in assay [3] was > 50% throughout. The Ki in assay [4] (read-out: Ki) was determined as 5 µM; in [5] (read-out: Ki) it was 3.4 µM.

Turning to `CC(C)CCOc1cc(O)cc(OCCCCCCCCCCC(=O)NC2CC2)c1`, in assay [1], the Ratio Ki was found to be 1.7 µM. The Activity in assay [2] and in assay [3] was > 50% in each case. Moreover, the values for the Ki in assay [4] (read-out: Ki) and in assay [5] (read-out: Ki) were 0.13 µM and 0.22 µM, respectively.

With `CCCCCCC(C)(C)c1cc(O)cc(OCCCCCCCCCCC(=O)NC2CC2)c1`, the Ratio Ki in assay [1] is 2.7 µM. Also, the Activity in assay [2] and in assay [3] was > 50% in each case. Besides, the Ki was determined as 0.0079 µM in assay [4] (read-out: Ki) and 0.021 µM in [5] (read-out: Ki).

Take `CCCCCCCOc1cc(O)cc(OCCCCCCCCCCC(=O)NC2CC2)c1`: in assay [1], the Ratio Ki stood at 10.6 µM. Also, the Activity in [2] and in assay [3] was > 50% throughout. Further, the Ki in [4] (read-out: Ki) was determined as 0.21 µM; in assay [5] (read-out: Ki), 2.22 µM.

On to `CCCCCCC(C)(C)c1cc(O)cc(OCCCCCCCC(=O)NCC2CC2)c1`, for which, in assay [1], the Ratio Ki is 2.9 µM. Also, the Activity in [2] and in assay [3] was > 50% each time. In addition, the values for the Ki in [4] (read-out: Ki) and in [5] (read-out: Ki) were 0.034 µM and 0.1 µM, respectively.

Consider `CCCCOc1cc(O)cc(OCCCCCCCCCCC(=O)NCCO)c1`, for which the Ratio Ki in assay [1] was found to be 1.5 µM. Besides, the Activity in [2] and in assay [3] was > 50% throughout. The Ki was 1.62 µM in assay [4] (read-out: Ki) and 2.41 µM in assay [5] (read-out: Ki).

On to `CCCCCCC(C)(C)c1cc(O)cc(OCCCCCCCCCCCC(=O)NCCO)c1`, for which, in assay [1], the Ratio Ki was determined as 10.3 µM. For the same molecule, the Activity in assay [2] and in [3] was > 50% in each case. Further, the results for the Ki in assay [4] (read-out: Ki) and in assay [5] (read-out: Ki) were 0.08 µM and 0.82 µM, respectively.

Take `CCCCCCC(C)(C)c1cc(O)cc(OCCCCCCCCCCCC(=O)NC2CC2)c1`: the Ratio Ki in assay [1] was 8.5 µM. The Activity in assay [2] and in [3] was > 50% each time. Further, the Ki stood at 0.02 µM in assay [4] (read-out: Ki) and 0.17 µM in [5] (read-out: Ki).

Take `CC(C)CCOc1cc(O)cc(OCCCCCCCCCCC(=O)NCC2CC2)c1`: in assay [1], the Ratio Ki came out at 11.5 µM. Further, the Activity in assay [2] and in assay [3] was > 50% each time. In addition, the Ki amounted to 0.2 µM in assay [4] (read-out: Ki) and 2.3 µM in assay [5] (read-out: Ki).

In the case of `CCCCCCC(C)(C)c1cc(O)cc(OCCCCCCCCCCC(=O)NCCO)c1`, the Ratio Ki in assay [1] came out at 10.3 µM. For the same molecule, the Activity in assay [2] and in assay [3] was > 50% in each case. Moreover, the Ki in assay [4] (read-out: Ki) was 0.03 µM; in assay [5] (read-out: Ki), 0.31 µM.

Take `CCCCCc1cc(O)cc(OCCCCCCCCCCC(=O)NC2CC2)c1`: the Ratio Ki in [1] turned out to be 0.4 µM.

For the molecule `CCCCCCCOc1cc(O)cc(OCCCCCCCCCCC(=O)NCCO)c1`, the Ratio Ki in [1] stood at 1.3 µM. In addition, the Activity in assay [2] and in assay [3] was > 50% throughout. The Ki in assay [4] (read-out: Ki) turned out to be 2.42 µM; in assay [5] (read-out: Ki) it was 3.07 µM.

`CCCCCCC(C)(C)c1cc(O)cc(OCCCCCCCC(=O)NCCO)c1`: the Ratio Ki in assay [1] turned out to be 0.4 µM. The Activity in [2] and in [3] was > 50% in each case. Also, the Ki is 0.16 µM in [4] (read-out: Ki) and 0.056 µM in [5] (read-out: Ki).

Regarding `O=C(CCCCCCCCCCOc1cc(O)cc(O)c1)NCCO`, the IC50 in assay [6], in assay [7], in assay [8] and in assay [9] was > 10 µM throughout. The Activity in assay [2] and in [3] was > 50% each time. Also, the Ki result in [4] (cos) was “Not Active”; in assay [4] (read-out: pKi (converted)), 10 µM; in assay [5] (cos) it was “Not Active”; in assay [5] (read-out: pKi (converted)) it was 10 µM.
